Calls of active or inactive are those of the source. The calls are words filed in the database; no cut-off is given here.
Assays:
[1] = MRT (0 to t) in ICR mouse at 4 mg/kg, iv measured upto 24 hrs by LC-MS/MS analysis; type: ADME, organism-based; details: in vivo
HeLa [2] = assay: Induction of apoptosis in human HeLa cells assessed as viable cells at 0.5 uM incubated for 48 hrs by annexin V-FITC and PI staining based flow cytometry (reference value: 98.5 %); type: functional; details: read-out: Activity
HeLa [3] = assay: Induction of apoptosis in human HeLa cells assessed as necrotic cells at 2 uM incubated for 48 hrs by annexin V-FITC and PI staining based flow cytometry (reference value: 0.124 %); type: functional
HCT-116 [4] = assay: Induction of apoptosis in human HCT-116 cells assessed as viable cells at 1 uM incubated for 48 hrs by annexin V-FITC and PI staining based flow cytometry (reference value: 93.9 %); type: functional; details: read-out: Activity
HCT-116 [5] = assay: Induction of apoptosis in human HCT-116 cells assessed as necrotic cells at 0.5 uM incubated for 48 hrs by annexin V-FITC and PI staining based flow cytometry (reference value: 0.124 %); type: functional
HeLa [6] = assay: Antiproliferative activity against human HeLa cells assessed as reduction in cell growth incubated for 72 hrs by CCK-8 assay; type: functional, cell-based
Outline: (§1)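 IC50 by CCK-8 assay across five solid-tumour lines (HCT116, HepG2, H460, HeLa, A375). Run only for compounds chosen after the single-concentration screen, with CS055 and roscovitine as references.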

HCT-116 [7] = assay: Induction of apoptosis in human HCT-116 cells assessed as apoptosis rate at 2 uM incubated for 48 hrs by annexin V-FITC and PI staining based flow cytometry relative to control; type: functional
A-375 [8] = assay: Induction of apoptosis in human A-375 cells assessed as necrotic cells at 1 uM incubated for 48 hrs by annexin V-FITC and PI staining based flow cytometry (reference value: 0.139 %); type: functional
HCT-116 [9] = assay: Induction of apoptosis in human HCT-116 cells assessed as necrotic cells at 1 uM incubated for 48 hrs by annexin V-FITC and PI staining based flow cytometry (reference value: 0.124 %); type: functional
HeLa [10] = assay: Induction of apoptosis in human HeLa cells assessed as early apoptotic cells at 2 uM incubated for 48 hrs by annexin V-FITC and PI staining based flow cytometry (reference value: 0.528 %); type: functional
A-375 [11] = assay: Induction of apoptosis in human A375 cells assessed as apoptosis rate at 2 uM incubated for 48 hrs by annexin V-FITC and PI staining based flow cytometry relative to control; type: functional
NCI-H460 [12] = assay: Antiproliferative activity against human H460 cells assessed as reduction in cell growth at 8 uM incubated for 72 hrs by CCK-8 assay relative to control; type: functional
HCT-116 [13] = assay: Induction of apoptosis in human HCT-116 cells assessed as necrotic cells at 2 uM incubated for 48 hrs by annexin V-FITC and PI staining based flow cytometry (reference value: 0.124 %); type: functional
HeLa [14] = assay: Induction of apoptosis in human HeLa cells assessed as necrotic cells incubated for 48 hrs by annexin V-FITC and PI staining based flow cytometry; type: functional, cell-based; details: dose 0.5-2 µM
NCI-H460 [15] = assay: Induction of apoptosis in human NCI-H460 cells assessed as early apoptotic cells at 1 uM incubated for 48 hrs by annexin V-FITC and PI staining based flow cytometry (reference value: 2.88 %); type: functional
HepG2 [16] = assay: Cytotoxicity against human HepG2 cells assessed as effect on cell morphology at 0.5 to 8 micromol incubated for 48 hrs by microscopic analysis; type: functional, cell-based; details: dose 0.5-8 µmol
Outline: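 Five cancer cell lines treated with compound or DMSO (0.1 %) for 48 h. Morphology inspected by light microscopy at 10× objective.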

HepG2 [17] = assay: Antiproliferative activity against human HepG2 cells assessed as reduction in cell growth incubated for 72 hrs by CCK-8 assay; type: functional, cell-based; details: HepG2, 72 h; outline: as §1
A-375 [18] = assay: Induction of apoptosis in human A-375 cells assessed as late apoptotic cells at 2 uM incubated for 48 hrs by annexin V-FITC and PI staining based flow cytometry (reference value: 2.24 %); type: functional
HCT-116 [19] = assay: Induction of apoptosis in human HCT-116 cells assessed as early apoptotic cells at 1 uM incubated for 48 hrs by annexin V-FITC and PI staining based flow cytometry (reference value: 4.14 %); type: functional
[20] = Intraperitoneal bioavailability in ICR mouse at 20 mg/kg measured upto 24 hrs by LC-MS/MS analysis; details: in vivo, ip
[21] = MRT (0 to t) in ICR mouse at 20 mg/kg, ip measured upto 24 hrs by LC-MS/MS analysis; details: in vivo
[22] = AUC (0 to t) in ICR mouse at 20 mg/kg, ip measured upto 24 hrs by LC-MS/MS analysis; details: in vivo
HeLa [23] = assay: Induction of apoptosis in human HeLa cells assessed as viable cells at 2 uM incubated for 48 hrs by annexin V-FITC and PI staining based flow cytometry (reference value: 98.5 %); type: functional; details: read-out: Activity
NCI-H460 [24] = assay: Induction of apoptosis in human NCI-H460 cells assessed as necrotic cells incubated for 48 hrs by annexin V-FITC and PI staining based flow cytometry; type: functional, cell-based; details: dose 0.5-2 µM
A-375 [25] = assay: Induction of apoptosis in human A-375 cells assessed as late apoptotic cells at 1 uM incubated for 48 hrs by annexin V-FITC and PI staining based flow cytometry (reference value: 2.24 %); type: functional
Histone deacetylase 1 = Histone deacetylase 1 (Homo sapiens, UniProt Q13547); assay: Potency index, ratio of IC50 of CS055 to IC50 of compound for inhibition of recombinant human HDAC1 using […] as substrate incubated for 10 mins followed by substrate addition and measured after 30 mins by fluorescence based assay
Sequence of Histone deacetylase 1 (Q13547 whole entry): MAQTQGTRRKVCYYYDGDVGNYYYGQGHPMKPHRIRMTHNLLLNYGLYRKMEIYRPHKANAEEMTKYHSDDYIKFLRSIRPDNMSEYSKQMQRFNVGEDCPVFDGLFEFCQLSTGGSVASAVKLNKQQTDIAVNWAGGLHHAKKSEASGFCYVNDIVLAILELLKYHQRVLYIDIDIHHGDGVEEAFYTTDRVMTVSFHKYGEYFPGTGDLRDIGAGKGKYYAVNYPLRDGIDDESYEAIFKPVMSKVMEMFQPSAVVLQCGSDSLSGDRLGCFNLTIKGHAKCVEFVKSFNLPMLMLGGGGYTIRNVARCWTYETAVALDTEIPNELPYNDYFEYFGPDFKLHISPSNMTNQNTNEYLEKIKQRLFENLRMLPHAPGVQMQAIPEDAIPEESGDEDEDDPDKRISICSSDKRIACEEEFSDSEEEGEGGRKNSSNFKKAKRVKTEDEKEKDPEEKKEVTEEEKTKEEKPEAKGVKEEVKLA

A-375 [26] = assay: Induction of apoptosis in human A-375 cells assessed as necrotic cells incubated for 48 hrs by annexin V-FITC and PI staining based flow cytometry; type: functional, cell-based; details: dose 0.5-2 µM
A-375 [27] = assay: Induction of cell cycle arrest in human A-375 cells assessed as G2/M phase at 0.5 uM incubated for 24 hrs by PI staining based flow cytometry (reference value: 13.7 %); type: functional
Outline: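 Treatment at 2, 1 and 0.5 μM for 24 h, alongside CS055 and roscovitine, against a DMSO (0.1 %) blank. Cells then stained with propidium iodide and analyzed by flow cytometry.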

HeLa [28] = assay: Induction of apoptosis in human HeLa cells assessed as early apoptotic cells at 1 uM incubated for 48 hrs by annexin V-FITC and PI staining based flow cytometry (reference value: 0.528 %); type: functional
HCT-116 [29] = assay: Antiproliferative activity against human HCT-116 cells assessed as reduction in cell growth incubated for 72 hrs by CCK-8 assay; type: functional, cell-based; details: HCT-116, 72 h; outline: as §1
HeLa [30] = assay: Induction of apoptosis in human HeLa cells assessed as viable cells at 1 uM incubated for 48 hrs by annexin V-FITC and PI staining based flow cytometry (reference value: 98.5 %); type: functional; details: read-out: Activity

## Cc1ccc(Nc2nc(Cl)nc3c2ncn3Cc2ccc(C(=O)Nc3ccccc3N)cc2)cc1
[1]
  MRT last at 24 h: 33.8 min
HeLa [2]
  viability at 0.5 µM: 89.9%
HeLa [3]
  Activity: 0.243%
HCT-116 [4]
  viability at 1 µM: 13.3%
HCT-116 [5]
  Activity: 1.37%
HeLa [6]
  IC50: 1050 nM
HCT-116 [7]
  Activity: 89.6%
A-375 [8]
  Activity: 0.566%
HCT-116 [9]
  Activity: 0.65%
HeLa [10]
  Activity: 8.26%
A-375 [11]
  Activity: 91.99%
NCI-H460 [12]
  inhibition at 8 µM: 82.5%
HCT-116 [13]
  Activity: 0.639%
HeLa [14]
  Activity: Dose-dependent effect
NCI-H460 [15]
  Activity: 18.6%
HepG2 [16]
  Activity: Active
HepG2 [17]
  IC50: 860 nM
A-375 [18]
  Activity: 84.8%
HCT-116 [19]
  Activity: 72.1%
[20]
  bioavailability: 50.8%
[21]
  MRT last at 24 h: 4.54 h
[22]
  AUC(0-t) at 24 h: 7240 ng·h/mL
HeLa [23]
  viability at 2 µM: 77.4%
NCI-H460 [24]
  Activity: Dose-dependent effect
A-375 [25]
  Activity: 83.4%
Histone deacetylase 1
  Ratio IC50: 3
A-375 [26]
  Activity: Dose-dependent effect
A-375 [27]
  Activity: 57.03%
HeLa [28]
  Activity: 5.85%
HCT-116 [29]
  IC50: 580 nM
HeLa [30]
  viability at 1 µM: 85.2%
